pIC50: −log10 of the molar value.
What was measured:
HCT-116 [1] = assay: Cell cycle arrest in human HCT116 cells released from G2 block assessed as accumulation at S phase at 5 uM after 24 hrs by flow cytometry; type: functional
[2] = Selectivity ratio of IC50 for human CCL186 cells to IC50 for human HCT116 cells; type: ADME, cell-based, HCT-116; details: CCL186 cells and HCT116 cells, read-out: Ratio IC50
How it was run: (§1)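 MTT assay. MCF7 and CCL186 cells were grown in EMEM/10% FBS, HCT116 in McCoy's 5A/10% FBS. Seeding was 10,000 (MCF7), 4000 (HCT116) and 5000 (CCL186) cells per well, 24 h. Compound exposure was 72 h, DMSO ≤1% final. MTT 0.5 mg/ml for 3 h, formazan dissolved in DMSO, A590. IC50 came from sigmoidal survival curves, with 3 separate occasions per concentration. Ratio = IC50 CCL186 / IC50 of the cancer line.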

MCF7 [3] = assay: Antiproliferative activity against human MCF7 cells after 72 hrs by MTT assay; type: functional, cell-based; details: MCF7, 72 h
How it was run: (§2)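 Cells seeded at 10,000 (MCF7), 4000 (HCT116) or 5000 (CCL186) per well and grown 24 h; MCF7 and CCL186 in EMEM with pyruvate, glutamine, 10% FBS; HCT116 in McCoy's 5A with 10% FBS. Compounds from DMSO stocks (≤1% DMSO final), 72 h exposure; MTT 0.5 mg/ml for 3 h, formazan in DMSO read at 590 nm. IC50 from sigmoidal survival curve, three separate occasions.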

HCT-116 [4] = assay: Antiproliferative activity against human HCT116 cells after 72 hrs by MTT assay; type: functional, cell-based; details: HCT-116, 72 h; how it was run: as §2
HCT-116 [5] = assay: Cell cycle arrest in human HCT116 cells released from G1 block assessed as accumulation at G2/M phase at 5 uM after 24 hrs by flow cytometry; type: functional
HCT-116 [6] = assay: Cell cycle arrest in human HCT116 cells released from G1 block assessed as accumulation at S phase at 5 uM after 24 hrs by flow cytometry; type: functional
[7] = Antiproliferative activity against human CCL186 cells after 72 hrs by MTT assay; type: cell-based; details: CCL186, 72 h; how it was run: as §2
HCT-116 [8] = assay: Cell cycle arrest in human HCT116 cells released from G2 block assessed as accumulation at sub G1 phase at 5 uM after 24 hrs by flow cytometry; type: functional
[9] = Cytotoxicity against mouse Hepa-1c1c7 cells after 48 hrs by MTT assay; type: cell-based; details: hepa-1c1c7, 48 h
How it was run: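 Murine hepatoma cells in α-MEM with 10% heat- and charcoal-treated fetal calf serum, passages 6–17; MTT read-out as for the cancer lines but with 48 h compound exposure. Highest concentration tested 25 µM. IC50 from survival-versus-concentration curve; mean and SD, n = 3.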

MCF7 [10] = assay: Selectivity ratio of IC50 for human CCL186 cells to IC50 for human MCF7 cells; how it was run: as §1
HCT-116 [11] = assay: Cell cycle arrest in human HCT116 cells released from G1 block assessed as accumulation at sub G1 phase at 5 uM after 24 hrs by flow cytometry; type: functional
HCT-116 [12] = assay: Cell cycle arrest in human HCT116 cells released from G2 block assessed as accumulation at G2/M phase at 5 uM after 24 hrs by flow cytometry; type: functional
HCT-116 [13] = assay: Cell cycle arrest in human HCT116 cells released from G1 block assessed as accumulation at G1 phase at 5 uM after 24 hrs by flow cytometry; type: functional
HCT-116 [14] = assay: Cell cycle arrest in human HCT116 cells released from G2 block assessed as accumulation at G1 phase at 5 uM after 24 hrs by flow cytometry; type: functional
HCT-116 [15] = assay: Cell cycle arrest in human HCT116 cells released from G2 block assessed as accumulation at G1 phase at 10 uM after 24 hrs by flow cytometry; type: functional
HCT-116 [16] = assay: Cell cycle arrest in human HCT116 cells released from G2 block assessed as accumulation at sub G1 phase at 10 uM after 24 hrs by flow cytometry; type: functional
HCT-116 [17] = assay: Cell cycle arrest in human HCT116 cells released from G1 block assessed as accumulation at G1 phase at 10 uM after 24 hrs by flow cytometry; type: functional
HCT-116 [18] = assay: Cell cycle arrest in human HCT116 cells released from G1 block assessed as accumulation at S phase at 10 uM after 24 hrs by flow cytometry; type: functional
HCT-116 [19] = assay: Cell cycle arrest in human HCT116 cells released from G2 block assessed as accumulation at G2/M phase at 10 uM after 24 hrs by flow cytometry; type: functional
HCT-116 [20] = assay: Cell cycle arrest in human HCT116 cells released from G2 block assessed as accumulation at S phase at 10 uM after 24 hrs by flow cytometry; type: functional
HCT-116 [21] = assay: Cell cycle arrest in human HCT116 cells released from G1 block assessed as accumulation at sub G1 phase at 10 uM after 24 hrs by flow cytometry; type: functional
HCT-116 [22] = assay: Cell cycle arrest in human HCT116 cells released from G1 block assessed as accumulation at G2/M phase at 10 uM after 24 hrs by flow cytometry; type: functional
HCT-116 [23] = assay: Cell cycle arrest in human HCT116 cells released from G1 block assessed as accumulation at G1 phase at 2.5 uM after 24 hrs by flow cytometry; type: functional
CYP1A1 = target: T1, CYP1A1 (Mus musculus, UniProt P00184); assay: Induction of CYP1A1 activity in mouse Hepa-1c1c7 cells assessed as induction ratio at 0.5 uM after 48 hrs by EROD assay relative to control; type: ADME, cell-based
T1 sequence (P00184 whole entry): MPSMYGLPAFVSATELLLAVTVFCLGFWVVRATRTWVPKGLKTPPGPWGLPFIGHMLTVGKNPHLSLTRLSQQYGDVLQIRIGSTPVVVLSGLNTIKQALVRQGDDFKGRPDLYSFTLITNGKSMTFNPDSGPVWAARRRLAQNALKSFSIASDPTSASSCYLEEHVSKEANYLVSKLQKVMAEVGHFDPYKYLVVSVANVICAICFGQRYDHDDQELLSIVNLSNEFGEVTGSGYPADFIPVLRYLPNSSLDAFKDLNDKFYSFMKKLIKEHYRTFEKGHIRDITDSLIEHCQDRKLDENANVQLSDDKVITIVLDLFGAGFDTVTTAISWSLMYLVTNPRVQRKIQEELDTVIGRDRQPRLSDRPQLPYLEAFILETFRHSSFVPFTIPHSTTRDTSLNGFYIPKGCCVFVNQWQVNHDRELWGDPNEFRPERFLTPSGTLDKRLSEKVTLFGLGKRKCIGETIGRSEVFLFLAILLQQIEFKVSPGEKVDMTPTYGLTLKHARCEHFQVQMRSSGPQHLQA
How it was run: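 About 10,000 Hepa1c1c7 cells/well cultured 24 h, then compound (0.5% DMSO final) for 48 h, at roughly 4 × the concentration doubling NQO1 activity. After PBS wash, cells given 5 µM 7-ethoxyresorufin plus 2 mM salicylamide, 37 °C, 40 min; resorufin fluorescence ex 530/em 590 nm, corrected for compound fluorescence. Ratio = (treated − blank)/(DMSO control − blank); mean ± SD, n = 3.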

HCT-116 [24] = assay: Cell cycle arrest in human HCT116 cells released from G2 block assessed as accumulation at S phase at 2.5 uM after 24 hrs by flow cytometry; type: functional
HCT-116 [25] = assay: Cell cycle arrest in human HCT116 cells released from G2 block assessed as accumulation at sub G1 phase at 2.5 uM after 24 hrs by flow cytometry; type: functional
HCT-116 [26] = assay: Cell cycle arrest in human HCT116 cells released from G2 block assessed as accumulation at G2/M phase at 2.5 uM after 24 hrs by flow cytometry; type: functional
HCT-116 [27] = assay: Cell cycle arrest in human HCT116 cells released from G1 block assessed as accumulation at S phase at 2.5 uM after 24 hrs by flow cytometry; type: functional
HCT-116 [28] = assay: Cell cycle arrest in human HCT116 cells released from G2 block assessed as accumulation at G1 phase at 2.5 uM after 24 hrs by flow cytometry; type: functional
HCT-116 [29] = assay: Cell cycle arrest in human HCT116 cells released from G1 block assessed as accumulation at G2/M phase at 2.5 uM after 24 hrs by flow cytometry; type: functional
HCT-116 [30] = assay: Cell cycle arrest in human HCT116 cells released from G1 block assessed as accumulation at sub G1 phase at 2.5 uM after 24 hrs by flow cytometry; type: functional
[31] = target: NAD(P)H dehydrogenase [quinone] 1 (Mus musculus) (UniProt Q64669); assay: Induction of NQO1 activity in mouse Hepa-1c1c7 cells assessed as induction ratio at 0.5 uM after 48 hrs by MTT assay relative to control; type: cell-based
NAD(P)H dehydrogenase [quinone] 1 (Mus musculus), sequence (Q64669 whole entry): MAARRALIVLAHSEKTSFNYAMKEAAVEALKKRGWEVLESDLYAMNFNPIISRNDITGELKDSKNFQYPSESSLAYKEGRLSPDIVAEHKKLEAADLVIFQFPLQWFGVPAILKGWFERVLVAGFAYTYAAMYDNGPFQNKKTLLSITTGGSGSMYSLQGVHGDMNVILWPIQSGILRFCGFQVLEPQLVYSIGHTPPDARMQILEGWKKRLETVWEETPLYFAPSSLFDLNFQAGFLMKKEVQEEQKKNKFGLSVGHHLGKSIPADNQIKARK
How it was run: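 Hepa1c1c7 cells, 10,000 per well, 24 h, were then treated 48 h (DMSO ≤0.5%). Digitonin/EDTA lysates were assayed for menadione-dependent MTT-formazan formation using a G6P/G6PDH NADPH-generating mix with FAD at pH 7.4. The reaction ran 5 min, was stopped with dicoumarol, and read at A590. Degree of induction = (A test − blank)/(A control − blank). Ratios were read off the induction–concentration plot at the EROD test concentration.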

HCT-116 [32] = assay: Cell cycle arrest in human HCT116 cells released from G1 block assessed as accumulation at G1 phase at 30 uM after 24 hrs by flow cytometry; type: functional
HCT-116 [33] = assay: Cell cycle arrest in human HCT116 cells released from G2 block assessed as accumulation at sub G1 phase at 30 uM after 24 hrs by flow cytometry; type: functional
HCT-116 [34] = assay: Cell cycle arrest in human HCT116 cells released from G2 block assessed as accumulation at G2/M phase at 30 uM after 24 hrs by flow cytometry; type: functional
HCT-116 [35] = assay: Cell cycle arrest in human HCT116 cells released from G1 block assessed as accumulation at sub G1 phase at 30 uM after 24 hrs by flow cytometry; type: functional
HCT-116 [36] = assay: Cell cycle arrest in human HCT116 cells released from G1 block assessed as accumulation at G2/M phase at 30 uM after 24 hrs by flow cytometry; type: functional
HCT-116 [37] = assay: Cell cycle arrest in human HCT116 cells released from G1 block assessed as accumulation at S phase at 30 uM after 24 hrs by flow cytometry; type: functional
HCT-116 [38] = assay: Cell cycle arrest in human HCT116 cells released from G2 block assessed as accumulation at G1 phase at 30 uM after 24 hrs by flow cytometry; type: functional
HCT-116 [39] = assay: Cell cycle arrest in human HCT116 cells released from G2 block assessed as accumulation at S phase at 30 uM after 24 hrs by flow cytometry; type: functional

## COc1ccc(/C=C2/C(=O)Nc3ccccc32)c(OC)c1
HCT-116 [1]
  Activity: 13.43%
[2]
  selectivity ratio: 1.8
MCF7 [3]
  pIC50: 5.48
HCT-116 [4]
  pIC50: 5.06
HCT-116 [5]
  Activity: 58.82%
HCT-116 [6]
  Activity: 12.37%
[7]
  pIC50: 5.24
HCT-116 [8]
  Activity: 12.49%
[9]
  IC50: 11.1 µM
MCF7 [10]
  Ratio IC50: 0.7
HCT-116 [11]
  Activity: 2.64%
HCT-116 [12]
  Activity: 39.43%
HCT-116 [13]
  Activity: 26.14%
HCT-116 [14]
  Activity: 34.66%

## COc1cccc(OC)c1/C=C1/C(=O)Nc2ccccc21
HCT-116 [15]
  Activity: 32.97%
[2]
  selectivity ratio: 2.9
HCT-116 [16]
  Activity: 9.51%
MCF7 [3]
  pIC50: 5.21
HCT-116 [4]
  pIC50: 5.32
[7]
  pIC50: 4.75
[9]
  IC50: 13.9 µM
MCF7 [10]
  Ratio IC50: 3.7
HCT-116 [17]
  Activity: 20.86%
HCT-116 [18]
  Activity: 16%
HCT-116 [19]
  Activity: 44.99%
HCT-116 [20]
  Activity: 12.42%
HCT-116 [21]
  Activity: 3.52%
HCT-116 [22]
  Activity: 59.63%

## COc1cccc(/C=C2/C(=O)Nc3cc(OC)ccc32)c1
[2]
  selectivity ratio: 1.4
HCT-116 [23]
  Activity: 10.56%
CYP1A1
  fold induction at 48 h, 0.5 µM: 1.13
MCF7 [3]
  pIC50: 5.89
HCT-116 [4]
  pIC50: 5.92
HCT-116 [24]
  Activity: 15.36%
[7]
  pIC50: 5.74
HCT-116 [25]
  Activity: 30.54%
[9]
  IC50: 9.8 µM
MCF7 [10]
  Ratio IC50: 1.5
HCT-116 [26]
  Activity: 43.57%
HCT-116 [27]
  Activity: 13.81%
HCT-116 [28]
  Activity: 26.01%
HCT-116 [29]
  Activity: 71.54%
HCT-116 [30]
  Activity: 4.22%
[31]
  Ratio: 3.08

## O=C1Nc2ccccc2/C1=C\c1cccc2ccccc12
[2]
  selectivity ratio: 1.3
HCT-116 [32]
  Activity: 32.69%
HCT-116 [33]
  Activity: 5.68%
MCF7 [3]
  pIC50: 4.71
HCT-116 [4]
  pIC50: 5.41
HCT-116 [34]
  Activity: 28.26%
[7]
  pIC50: 4.60
[9]
  IC50: 18.6 µM
MCF7 [10]
  Ratio IC50: 6.4
HCT-116 [35]
  Activity: 2.96%
HCT-116 [36]
  Activity: 38.42%
HCT-116 [37]
  Activity: 26.91%
HCT-116 [38]
  Activity: 51.32%
HCT-116 [39]
  Activity: 14.61%

Reference: ChEMBL document CHEMBL1153905, “Functionalized 3-benzylidene-indolin-2-ones: inducers of NAD(P)H-quinone oxidoreductase 1 (NQO1) with antiproliferative activity” (Bioorg Med Chem, 2009)
